Data as given in ChEMBL document CHEMBL1909630, “Azaxanthene based selective glucocorticoid receptor modulators: design, synthesis, and pharmacological evaluation of (S)-4-(5-(1-((1,3,4-thiadiazol-2-yl)amino)-2-methyl-1-oxopropan-2-yl)-5H-chromeno[2,3-b]pyridin-2-yl)-2-fluoro-N,N-dimethylbenzamide (BMS-776532) and its methylene homologue …” (J Med Chem, 2011).
The source made the active and inactive calls. No cut-off for these calls is given here.

Key:
[1] = target: T1, Mineralocorticoid receptor (Homo sapiens, UniProt P08235); assay: Agonist activity at human mineralocorticoid receptor expressed in human A549 cells by fluorescence polarization assay; type: functional, cell-based
T1 sequence (P08235 whole entry): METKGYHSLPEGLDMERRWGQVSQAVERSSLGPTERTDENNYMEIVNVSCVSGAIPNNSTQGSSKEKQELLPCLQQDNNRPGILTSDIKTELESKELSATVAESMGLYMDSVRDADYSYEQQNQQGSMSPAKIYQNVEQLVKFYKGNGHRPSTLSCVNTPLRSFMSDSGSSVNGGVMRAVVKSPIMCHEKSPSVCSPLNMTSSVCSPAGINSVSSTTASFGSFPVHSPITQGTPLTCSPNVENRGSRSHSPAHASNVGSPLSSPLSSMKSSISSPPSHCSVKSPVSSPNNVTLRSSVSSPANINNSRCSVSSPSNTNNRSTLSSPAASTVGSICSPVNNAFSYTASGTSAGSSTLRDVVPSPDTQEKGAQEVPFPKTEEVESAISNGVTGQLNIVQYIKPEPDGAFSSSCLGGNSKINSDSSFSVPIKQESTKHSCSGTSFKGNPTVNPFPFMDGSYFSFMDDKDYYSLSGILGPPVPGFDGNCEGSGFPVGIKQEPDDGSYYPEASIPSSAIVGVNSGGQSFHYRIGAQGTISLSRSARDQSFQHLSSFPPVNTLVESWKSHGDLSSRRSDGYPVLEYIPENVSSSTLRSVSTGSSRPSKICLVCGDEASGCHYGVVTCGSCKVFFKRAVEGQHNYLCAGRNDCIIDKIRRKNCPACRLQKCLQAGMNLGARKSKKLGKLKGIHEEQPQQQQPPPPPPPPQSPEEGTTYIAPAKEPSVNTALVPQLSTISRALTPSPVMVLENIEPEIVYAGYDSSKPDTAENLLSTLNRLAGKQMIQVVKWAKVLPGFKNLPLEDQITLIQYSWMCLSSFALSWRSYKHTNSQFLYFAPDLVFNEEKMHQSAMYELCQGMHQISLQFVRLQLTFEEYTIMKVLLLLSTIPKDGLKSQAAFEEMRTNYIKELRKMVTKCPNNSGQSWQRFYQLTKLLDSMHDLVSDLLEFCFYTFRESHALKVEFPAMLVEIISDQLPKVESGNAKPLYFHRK

SAOS-2 = assay: Induction of alkaline phosphatase expression in human Saos2 cells after 3 days by spectrophotometry; type: cell-based; conditions: SAOS-2, 72 h
MG-63 [2] = assay: Induction of glutamine synthase expression in human MG63 cells after overnight incubation by spectrophotometry; type: cell-based
MG-63 [3] = assay: Induction of glutamine synthase expression in human MG63 cells after overnight incubation by spectrophotometry relative to prednisolone; type: cell-based
Blood [4] = assay: Antiinflammatory activity in human whole blood assessed as inhibition of LPS-induced TNFalpha production after overnight incubation by ELISA; type: functional, tissue-based
Method in brief: (§1)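 Whole blood from two donors per experiment was collected into ACD-A. Compounds were added and the blood was incubated about 20 h at 37 °C under 5% CO2. Blood was then stimulated for 5 h with LPS (final 100 ng/mL, for TNFα) or IL-1β (final 10 ng/mL, for IL-8). Plasma TNFα or IL-8 was measured by ELISA. Efficacy was expressed as % of dexamethasone, and values are means of at least two experiments.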

Blood [5] = assay: Antiinflammatory activity in human whole blood assessed as inhibition of LPS-induced TNFalpha production after overnight incubation by ELISA relative to Dexamethasone; type: functional; method in brief: as §1
Blood [6] = assay: Antiinflammatory activity in human whole blood assessed as inhibition of TNF-alpha-induced IL-8 production after overnight incubation by ELISA; type: functional, tissue-based
Blood [7] = assay: Antiinflammatory activity in human whole blood assessed as inhibition of TNF-alpha-induced IL-8 production after overnight incubation by ELISA relative to dexamethasone; type: functional
Blood [8] = assay: Antiinflammatory activity in human whole blood assessed as inhibition of IL-1beta-induced IL-8 production after overnight incubation by ELISA; type: functional, tissue-based; method in brief: as §1
Blood [9] = assay: Antiinflammatory activity in human whole blood assessed as inhibition of IL-1beta-induced IL-8 production after overnight incubation by ELISA relative to Dexamethasone; type: functional; method in brief: as §1
Rattus norvegicus [10] = assay: Antiinflammatory activity in Freund's complete adjuvant-induced Lewis rat arthritis model assessed as reduction in paw swelling at 5 mg/kg/day, po qd for 21 days; type: functional, organism-based
Method in brief: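 Male Lewis rats were inoculated with Mycobacterium butyricum in incomplete Freund's adjuvant. Oral dosing was daily and preventative, running from day 0 to day 21. Onset and progression of arthritis were followed, and ED50 was estimated from the dose response.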

Rattus norvegicus [11] = assay: Antiinflammatory activity in Sprague-Dawley rat assessed as carrageenan-induced paw edema at 30 mg/kg, po administered as a single dose 2 hrs before carrageenan challenge measured 4 hrs post carrageenan challenge by plethysmometry relative to control

EC50 [1]: 2 nM
EC50 (MG-63 [2]): 19 nM
EC50 (Blood [4]): 89 nM
EC50 (Blood [6]): 124 nM
EC50 (Blood [8]): 104 nM
SMILES: C[C@]12C=CC(=O)C=C1CC[C@@H]1[C@@H]2[C@@H](O)C[C@@]2(C)[C@H]1CC[C@]2(O)C(=O)CO [PREDNISOLONE]
Emax (SAOS-2): 68%
Emax (MG-63 [3]): 100%
Imax (Blood [5]): 94%
Imax (Blood [7]): 94%
Imax (Blood [9]): 94%
Activity (Rattus norvegicus [10]): Active
level, % of control at 30 mg/kg (Rattus norvegicus [11]): 49%
